According to ChEMBL document CHEMBL3272018, “Synthesis of aziridinylallylaminophosphine oxides and sulfides as potential adjuvant cancer chemotherapeutic agents” (J Med Chem, 1976):
Calls of active or inactive are those of the source. The rule behind the calls is not given here.

Key:
Rattus norvegicus [1] = assay: Toxicity in rat allografted with cytoxan-resistant rat Walker 256 cells intramuscularly assessed as change in body weight at 2 mg/kg, qd administered for 5 days; format: organism-based; set-up: dose 2 mg/kg, route intramuscular; conditions: in vivo, im, 120 h
Method in brief: (§1)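 Walker 256 carcinoma solid-tumour system in rats (parent line, or the line resistant to cytoxan). Dosing was one injection per day for 5 days. Toxicity was taken as the average net body-weight change of the treated group minus the average net weight change of the untreated tumour-bearing controls, in grams.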

W256 [2] = assay: Antitumor activity against cytoxan-resistant rat Walker 256 cells intramuscularly allografted in rat assessed as tumor growth inhibition at 1 mg/kg, qd administered for 5 days relative to control; format: functional; conditions: W256, im, 120 h, route intramuscular, read-out: TGI
Method in brief: (§2)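 Dosed once daily for 5 days. Response is tumor progression in treated (T) versus untreated control (C) animals, expressed as T/C percentage. Host weight change is reported as the average net weight change of the test group minus that of the controls, in grams.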

W256 [3] = assay: Antitumor activity against rat Walker 256 cells intramuscularly allografted in rat assessed as tumor growth inhibition at 2 mg/kg, qd administered for 5 days relative to control; format: functional; conditions: W256, im, 120 h, route intramuscular, read-out: TGI
Method in brief: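 Walker 256 carcinoma grown as a solid tumour in rats, with one injection daily for 5 days. Response is given as T/C %, the treated-group measure over the untreated-control tumour measure; a smaller value means more activity. Host toxicity is the mean net weight change of treated minus control animals, in grams.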

Rattus norvegicus [4] = assay: Toxicity in rat allografted with rat Walker 256 cells intramuscularly assessed as change in body weight at 0.031 mg/kg, qd administered for 5 days; format: organism-based; set-up: dose 0.031 mg/kg, route intramuscular; conditions: in vivo, im, 120 h; method in brief: as §1
Rattus norvegicus [5] = assay: Toxicity in rat allografted with rat Walker 256 cells intramuscularly assessed as change in body weight at 0.125 mg/kg, qd administered for 5 days; format: organism-based; set-up: dose 0.125 mg/kg, route intramuscular; conditions: in vivo, im, 120 h; method in brief: as §1
Rattus norvegicus [6] = species on record: Rattus norvegicus; assay: Toxicity in Wistar-Furth rat assessed as decrease in mature spermatocytes measured for 24 hrs; format: organism-based; conditions: in vivo
Method in brief: (§3)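 Wistar-Furth rats were injected daily for 5 days at the antifertility-study doses of 1 or 5 mg/kg, depending on agent. Testes or ovaries were taken at sacrifice after 1, 3 or 24 h. Cryostat frozen sections were fixed in 95% alcohol for 10 min and stained with acridine orange (DNA green, RNA red). Results were compared with untreated controls.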

W256 [7] = assay: Antitumor activity against cytoxan-resistant rat Walker 256 cells intramuscularly allografted in rat assessed as survival rate at 0.12 mg/kg, qd administered for 5 days; format: functional, organism-based; set-up: dose 0.12 mg/kg
Method in brief: (§4)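 Rats bearing Walker 256 carcinoma as a solid tumor; lines 1-8 use a cytoxan-resistant Walker 256 subline. Dosed once daily for 5 days. Treated (T) and untreated control (C) groups are compared, and the response is given as T/C percentage, reflecting increase in survival time. Host weight change is the average weight change of the test group minus that of the controls, in grams.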

Musca domestica = assay: Toxicity in male house fly assessed as lowest dose required to cause complete sterility administered in sugar; format: organism-based; conditions: in vivo, po
W256 [8] = assay: Antitumor activity against rat Walker 256 cells intramuscularly allografted in rat assessed as tumor growth inhibition at 0.125 mg/kg, qd administered for 5 days relative to control; format: functional; conditions: W256, im, 120 h, route intramuscular, read-out: TGI; method in brief: as §2
W256 [9] = assay: Antitumor activity against rat Walker 256 cells intramuscularly allografted in rat assessed as tumor growth inhibition at 0.062 mg/kg, qd administered for 5 days relative to control; format: functional; conditions: W256, im, 120 h, route intramuscular, read-out: TGI; method in brief: as §2
Rattus norvegicus [10] = species on record: Rattus norvegicus; assay: Toxicity in Wistar-Furth rat assessed as decrease in secondary spermatocytes measured for 24 hrs; format: organism-based; conditions: in vivo; method in brief: as §3
Rattus norvegicus [11] = assay: Toxicity in rat allografted with rat Walker 256 cells intramuscularly assessed as change in body weight at 0.5 mg/kg, qd administered for 5 days; format: organism-based; set-up: dose 0.5 mg/kg, route intramuscular; conditions: in vivo, im, 120 h; method in brief: as §1
W256 [12] = assay: Antitumor activity against cytoxan-resistant rat Walker 256 cells intramuscularly allografted in rat assessed as tumor growth inhibition at 0.5 mg/kg, qd administered for 5 days relative to control; format: functional; conditions: W256, im, 120 h, route intramuscular, read-out: TGI; method in brief: as §2
Rattus norvegicus [13] = assay: Toxicity in rat allografted with cytoxan-resistant rat Walker 256 cells intramuscularly assessed as change in body weight at 0.12 mg/kg, qd administered for 5 days; format: organism-based; set-up: dose 0.12 mg/kg, route intramuscular; conditions: in vivo, im, 120 h
Method in brief: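 Cytoxan-resistant Walker 256 solid tumour in rats, one injection daily for 5 days. Toxicity is the average net body-weight change of the treated group minus that of the untreated controls, in grams.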

Rattus norvegicus [14] = species on record: Rattus norvegicus; assay: Toxicity in Wistar-Furth rat assessed as effect on ovary measured for 24 hrs; format: organism-based, Female gonad; conditions: in vivo; method in brief: as §3
Rattus norvegicus [15] = assay: Toxicity in rat allografted with rat Walker 256 cells intramuscularly assessed as change in body weight at 0.25 mg/kg, qd administered for 5 days; format: organism-based; set-up: dose 0.25 mg/kg, route intramuscular; conditions: in vivo, im, 120 h; method in brief: as §1
W256 [16] = assay: Antitumor activity against rat Walker 256 cells intramuscularly allografted in rat assessed as tumor growth inhibition; format: functional; conditions: W256, im; method in brief: as §2
W256 [17] = assay: Antitumor activity against rat Walker 256 cells intramuscularly allografted in rat assessed as tumor growth inhibition at 1 mg/kg, qd administered for 5 days relative to control; format: functional; conditions: W256, im, 120 h, route intramuscular, read-out: TGI; method in brief: as §2
W256 [18] = assay: Antitumor activity against cytoxan-resistant rat Walker 256 cells intramuscularly allografted in rat assessed as tumor growth inhibition at 0.12 mg/kg, qd administered for 5 days relative to control; format: functional; conditions: W256, im, 120 h, route intramuscular, read-out: TGI; method in brief: as §2
W256 [19] = assay: Antitumor activity against rat Walker 256 cells intramuscularly allografted in rat assessed as survival rate at 0.125 mg/kg, qd administered for 5 days; format: functional, organism-based; set-up: dose 0.125 mg/kg; method in brief: as §4
W256 [20] = assay: Antitumor activity against rat Walker 256 cells intramuscularly allografted in rat assessed as survival rate at 0.25 mg/kg, qd administered for 5 days; format: functional, organism-based; set-up: dose 0.25 mg/kg; method in brief: as §4

## C=CCN(CC=C)P(=O)(N1CC1)N1CC1
Rattus norvegicus [1]
  Activity: -2 g
W256 [2]
  inhibition in vivo at 1 mg/kg: 40%
W256 [3]
  inhibition in vivo at 2 mg/kg: 0%
Rattus norvegicus [4]
  Activity: 0 g
Rattus norvegicus [5]
  Activity: -1 g
Rattus norvegicus [6]
  Activity: Non-toxic
W256 [7]
  Activity: Active
Musca domestica
  Activity: 0.05%
W256 [8]
  inhibition in vivo at 0.125 mg/kg: 1%
W256 [9]
  inhibition in vivo at 0.062 mg/kg: 7%
Rattus norvegicus [10]
  Activity: Toxic
Rattus norvegicus [11]
  Activity: -6 g
W256 [12]
  inhibition in vivo at 0.5 mg/kg: 58%
Rattus norvegicus [13]
  Activity: -14 g
Rattus norvegicus [14]
  Activity: Non-toxic
Rattus norvegicus [15]
  Activity: -12 g
W256 [16]
  ED10: 0.5 mg/kg
W256 [17]
  inhibition in vivo at 1 mg/kg: 0%
W256 [18]
  inhibition in vivo at 0.12 mg/kg: 98%
W256 [19]
  Activity: Active
W256 [20]
  Activity: Active
